Assay: Immunosuppressive activity in human RPMI1788 cells cocultured with human PBMC assessed as inhibition of [3H]thymidine incorporation incubated for 6 days prior to [3H]thymidine addition measured after 18 hrs by liquid scintillation counting
Type: functional, cell-based
Settings: RPMI-1788
Summary of the method: (§1)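 Effector PBMCs from heparinized healthy-donor blood were isolated over Lymphoprep and held at 1.2 × 10⁶ cells/mL in RPMI-1640 with 10% heat-inactivated FCS. Mitomycin-treated stimulator cells were at 0.45 × 10⁶ cells/mL. Cells were mixed with diluted compound and cultured at 37 °C, 5% CO₂. (methyl-³H)thymidine was added for the final 18 h, and filter-harvested cpm were counted by scintillation. Compounds were screened at one concentration, then dose-response IC₅₀ was determined. Values are means of two independent experiments.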
For `N#Cc1c(-c2ccc(Cl)cc2)nc(Nc2ccc(Cl)cc2)nc1N1CCOCC1`, the IC50 was greater than 10 µM. Compound `COc1ccc(-c2nc(SCc3ccccc3)nc(NCc3cccs3)c2C#N)cc1` has an IC50 of 5 µM. `N#Cc1c(NC2CCCCC2)nc(SCc2ccccc2)nc1-c1ccc(Cl)cc1` gave an IC50 of 6.4 µM. In the case of `CCOc1nc(SCc2ccccc2)nc(-c2ccc(Cl)cc2)c1C#N`, the IC50 is reported as greater than 10 µM. `COc1ccc(-c2nc(SCc3ccccc3)nc(NCCc3ccccc3)c2C#N)cc1` gave an IC50 greater than 10 µM. With `CCCCCCSc1nc(-c2ccc(OC)cc2)c(C#N)c(N2CCOCC2)n1` the IC50 was 5.3 µM. In the case of `COc1nc(SCc2ccccc2)nc(-c2ccc(Cl)cc2)c1C#N`, the IC50 is reported as greater than 10 µM. Work on `COc1ccc(-c2nc(SCc3ccccc3)nc(N3CCC(C)CC3)c2C#N)cc1` yielded an IC50 greater than 10 µM. For `N#Cc1c(-c2ccc(Cl)cc2)nc(SCc2ccccc2)nc1N1CCCC(C(N)=O)C1` (configuration not stated), the IC50 was greater than 10 µM. Compound `C=CCSc1nc(-c2ccc(OC)cc2)c(C#N)c(N2CCOCC2)n1` has an IC50 of 3.4 µM. `Cc1ccc(Nc2nc(-c3ccccc3)c(C#N)c(N3CCCCC3)n2)cc1` showed an IC50 of 4.3 µM. Compound `N#Cc1c(-c2ccc(Cl)cc2)nc(Nc2ccccc2)[nH]c1=O` has an IC50 greater than 10 µM. `N#Cc1c(-c2cccc(Cl)c2)nc(Nc2ccc(Cl)cc2)[nH]c1=O` gave an IC50 greater than 10 µM. `CC(C)Nc1nc(Nc2ccc(Cl)cc2)nc(-c2ccccc2)c1C#N` showed an IC50 of 5.7 µM. Work on `CCn1c(SCc2ccccc2)nc(-c2ccc(OC)cc2)c(C#N)c1=O` yielded an IC50 greater than 10 µM. For `CCOc1nc(SCc2ccccc2)nc(-c2cccc(Cl)c2)c1C#N`, the IC50 was greater than 10 µM. `Cc1ccc(Nc2nc(-c3ccccc3)c(C#N)c(=O)[nH]2)cc1` showed an IC50 greater than 10 µM. In the case of `N#Cc1c(-c2ccccc2)nc(Nc2ccc(Cl)cc2)[nH]c1=O`, the IC50 is reported as greater than 10 µM. With `CCn1c(SCc2ccccc2)nc(-c2ccc(Cl)cc2)c(C#N)c1=O` the IC50 was greater than 10 µM. `N#Cc1c(-c2ccc(Cl)cc2)nc(Nc2ccc(Cl)cc2)[nH]c1=O` gave an IC50 greater than 10 µM. `COc1ccc(-c2nc(SCc3ccc(Br)cc3)nc(N3CCOCC3)c2C#N)cc1` gave an IC50 greater than 10 µM. For `N#Cc1c(-c2ccc(Cl)cc2)nc(SCc2ccccc2)nc1N1CCC(C(=O)c2ccccc2)CC1`, the IC50 was 9.8 µM. With `CCCOc1nc(Nc2ccc(Cl)cc2)nc(-c2ccccc2)c1C#N` the IC50 was greater than 10 µM. `N#Cc1c(OCc2ccccc2)nc(SCc2ccccc2)nc1-c1ccc(Cl)cc1` gave an IC50 greater than 10 µM. `COc1ccc(-c2nc(SCc3ccccc3)nc(N3CCC(C(=O)c4ccccc4)CC3)c2C#N)cc1` showed an IC50 of 2.1 µM. `CCCCSc1nc(-c2ccc(OC)cc2)c(C#N)c(N2CCOCC2)n1` gave an IC50 of 2.3 µM. For `COc1nc(Nc2ccc(Cl)cc2)nc(-c2ccc(Cl)cc2)c1C#N`, the IC50 was greater than 10 µM. Compound `COc1ccc(-c2nc(SCc3ccccc3)nc(N3CCSCC3)c2C#N)cc1` has an IC50 greater than 10 µM.

Assay: Cytotoxicity against human Jurkat T cells after 48 hrs by WST1 assay
Type: cell-based
Settings: not given
Summary of the method: (§2)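 Jurkat T cells were seeded at 5.10⁴ cells per well and exposed to serial compound dilutions for 48 h at 37 °C and 5% CO₂. Part of the medium was removed, WST-1 tetrazolium salt was added, and cells were incubated further. Absorbance was read at 450 nm. Results are % cytotoxicity at each concentration, with CC₅₀ calculated.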
`COc1ccc(-c2nc(SCc3ccccc3)nc(NCc3cccs3)c2C#N)cc1` showed a CC50 at 48 h greater than 10 µM. For `N#Cc1c(NC2CCCCC2)nc(SCc2ccccc2)nc1-c1ccc(Cl)cc1`, the CC50 at 48 h was greater than 10 µM. Work on `CCCCCCSc1nc(-c2ccc(OC)cc2)c(C#N)c(N2CCOCC2)n1` yielded a CC50 at 48 h greater than 10 µM. Compound `C=CCSc1nc(-c2ccc(OC)cc2)c(C#N)c(N2CCOCC2)n1` has a CC50 at 48 h greater than 10 µM. With `Cc1ccc(Nc2nc(-c3ccccc3)c(C#N)c(N3CCCCC3)n2)cc1` the CC50 at 48 h was greater than 10 µM. `N#Cc1c(-c2ccc(Cl)cc2)nc(SCc2ccccc2)nc1N1CCC(C(=O)c2ccccc2)CC1` gave a CC50 at 48 h greater than 10 µM. `COc1ccc(-c2nc(SCc3ccccc3)nc(N3CCC(C(=O)c4ccccc4)CC3)c2C#N)cc1` showed a CC50 at 48 h greater than 10 µM. `CCCCSc1nc(-c2ccc(OC)cc2)c(C#N)c(N2CCOCC2)n1` gave a CC50 at 48 h greater than 10 µM.

Assay: Growth inhibition of human Jurkat T cells at 10 uM after 48 hrs by WST1 assay
Type: cell-based
Settings: not given
Summary of the method: as §2
For `COc1ccc(-c2nc(SCc3ccccc3)nc(NCc3cccs3)c2C#N)cc1`, the inhibition at 48 h, 10 µM was 13%. In the case of `N#Cc1c(NC2CCCCC2)nc(SCc2ccccc2)nc1-c1ccc(Cl)cc1`, the inhibition at 48 h, 10 µM is reported as 0%. In the case of `CCCCCCSc1nc(-c2ccc(OC)cc2)c(C#N)c(N2CCOCC2)n1`, the inhibition at 48 h, 10 µM is reported as 13%. Work on `C=CCSc1nc(-c2ccc(OC)cc2)c(C#N)c(N2CCOCC2)n1` yielded an inhibition at 48 h, 10 µM of 5%. In the case of `Cc1ccc(Nc2nc(-c3ccccc3)c(C#N)c(N3CCCCC3)n2)cc1`, the inhibition at 48 h, 10 µM is reported as 10%. Work on `N#Cc1c(-c2ccc(Cl)cc2)nc(SCc2ccccc2)nc1N1CCC(C(=O)c2ccccc2)CC1` yielded an inhibition at 48 h, 10 µM of 6%. For `COc1ccc(-c2nc(SCc3ccccc3)nc(N3CCC(C(=O)c4ccccc4)CC3)c2C#N)cc1`, the inhibition at 48 h, 10 µM was 2%. Compound `CCCCSc1nc(-c2ccc(OC)cc2)c(C#N)c(N2CCOCC2)n1` has an inhibition at 48 h, 10 µM of 13%.

Assay: Immunosuppressive activity in human RPMI1788 cells cocultured with human PBMC assessed as inhibition of [3H]thymidine incorporation at 10 uM incubated for 6 days prior to [3H]thymidine addition measured after 18 hrs by liquid scintillation counting
Type: functional
Settings: RPMI-1788
Summary of the method: as §1
In the case of `N#Cc1c(-c2ccc(Cl)cc2)nc(Nc2ccc(Cl)cc2)nc1N1CCOCC1`, the inhibition at 10 µM is reported as 45%. With `COc1ccc(-c2nc(SCc3ccccc3)nc(NCc3cccs3)c2C#N)cc1` the inhibition at 10 µM was 65%. In the case of `N#Cc1c(NC2CCCCC2)nc(SCc2ccccc2)nc1-c1ccc(Cl)cc1`, the inhibition at 10 µM is reported as 56%. In the case of `CCOc1nc(SCc2ccccc2)nc(-c2ccc(Cl)cc2)c1C#N`, the inhibition at 10 µM is reported as 13%. For `COc1ccc(-c2nc(SCc3ccccc3)nc(NCCc3ccccc3)c2C#N)cc1`, the inhibition at 10 µM was 11%. `CCCCCCSc1nc(-c2ccc(OC)cc2)c(C#N)c(N2CCOCC2)n1` gave an inhibition at 10 µM of 69%. `COc1nc(SCc2ccccc2)nc(-c2ccc(Cl)cc2)c1C#N` gave an inhibition at 10 µM of 10%. `COc1ccc(-c2nc(SCc3ccccc3)nc(N3CCC(C)CC3)c2C#N)cc1` showed an inhibition at 10 µM of 35%. For `N#Cc1c(-c2ccc(Cl)cc2)nc(SCc2ccccc2)nc1N1CCCC(C(N)=O)C1` (configuration not stated), the inhibition at 10 µM was 64%. With `C=CCSc1nc(-c2ccc(OC)cc2)c(C#N)c(N2CCOCC2)n1` the inhibition at 10 µM was 82%. In the case of `Cc1ccc(Nc2nc(-c3ccccc3)c(C#N)c(N3CCCCC3)n2)cc1`, the inhibition at 10 µM is reported as 88%. Work on `N#Cc1c(-c2ccc(Cl)cc2)nc(Nc2ccccc2)[nH]c1=O` yielded an inhibition at 10 µM of 8%. With `N#Cc1c(-c2cccc(Cl)c2)nc(Nc2ccc(Cl)cc2)[nH]c1=O` the inhibition at 10 µM was 14%. Work on `CC(C)Nc1nc(Nc2ccc(Cl)cc2)nc(-c2ccccc2)c1C#N` yielded an inhibition at 10 µM of 72%. Compound `CCn1c(SCc2ccccc2)nc(-c2ccc(OC)cc2)c(C#N)c1=O` has an inhibition at 10 µM of 12%. Work on `CCOc1nc(SCc2ccccc2)nc(-c2cccc(Cl)c2)c1C#N` yielded an inhibition at 10 µM of 10%. `Cc1ccc(Nc2nc(-c3ccccc3)c(C#N)c(=O)[nH]2)cc1` gave an inhibition at 10 µM of 11%. Work on `N#Cc1c(-c2ccccc2)nc(Nc2ccc(Cl)cc2)[nH]c1=O` yielded an inhibition at 10 µM of 0%. With `CCn1c(SCc2ccccc2)nc(-c2ccc(Cl)cc2)c(C#N)c1=O` the inhibition at 10 µM was 5%. For `N#Cc1c(-c2ccc(Cl)cc2)nc(Nc2ccc(Cl)cc2)[nH]c1=O`, the inhibition at 10 µM was 18%. For `COc1ccc(-c2nc(SCc3ccc(Br)cc3)nc(N3CCOCC3)c2C#N)cc1`, the inhibition at 10 µM was 36%. Work on `N#Cc1c(-c2ccc(Cl)cc2)nc(SCc2ccccc2)nc1N1CCC(C(=O)c2ccccc2)CC1` yielded an inhibition at 10 µM of 55%. Work on `CCCOc1nc(Nc2ccc(Cl)cc2)nc(-c2ccccc2)c1C#N` yielded an inhibition at 10 µM of 44%. Compound `N#Cc1c(OCc2ccccc2)nc(SCc2ccccc2)nc1-c1ccc(Cl)cc1` has an inhibition at 10 µM of 22%. In the case of `COc1ccc(-c2nc(SCc3ccccc3)nc(N3CCC(C(=O)c4ccccc4)CC3)c2C#N)cc1`, the inhibition at 10 µM is reported as 63%. For `CCCCSc1nc(-c2ccc(OC)cc2)c(C#N)c(N2CCOCC2)n1`, the inhibition at 10 µM was 67%. For `COc1nc(Nc2ccc(Cl)cc2)nc(-c2ccc(Cl)cc2)c1C#N`, the inhibition at 10 µM was 0%. For `COc1ccc(-c2nc(SCc3ccccc3)nc(N3CCSCC3)c2C#N)cc1`, the inhibition at 10 µM was 13%.

From ChEMBL document CHEMBL2331363, “Synthesis of a 2,4,6-trisubstituted 5-cyano-pyrimidine library and evaluation of its immunosuppressive activity in a Mixed Lymphocyte Reaction assay” (Bioorg Med Chem, 2013)
